Assay results: ChEMBL document CHEMBL4406856, “Structure based design, synthesis and in vitro antitumour activity of tiazofurin stereoisomers with nitrogen functions at the C-2' or C-3' positions” (Eur J Med Chem, 2019)
Activity calls are given as the source filed them. The rule behind the calls is not given here.

Tests used:
HT-29 = experiment: Antiproliferative activity against human HT-29 cells assessed as reduction in cell growth incubated for 72 hrs by MTT assay; format: functional, cell-based; conditions: HT-29, 72 h
Outline: (§1)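 Colorimetric MTT assay on human tumour lines K562 (chronic myeloid leukemia), HL-60 (promyelocytic leukemia), Jurkat (T cell leukemia), Raji (Burkitt's lymphoma), HT-29 (colorectal adenocarcinoma), HeLa (cervix adenocarcinoma) and normal lung fibroblast MRC-5; cells exposed to compounds for 72 h. IC50 taken as concentration giving 50% growth inhibition versus untreated control.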

K562 [1] = experiment: Induction of apoptosis in human K562 cells incubated for 72 hrs by annexin V FITC and propidium iodide staining based flow cytometry relative to tiazofurin; format: functional
Outline: (§2)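 K562 cells treated for 72 h, stained with Annexin V-FITC/propidium iodide and analysed by flow cytometry. Apoptotic, necrotic and live fractions scored as percent of gated cells; specific apoptosis and specific necrosis calculated from these counts.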

K562 [2] = experiment: Induction of necrosis in human K562 cells incubated for 72 hrs by annexin V FITC and propidium iodide staining based flow cytometry relative to control; format: functional; design: concentration or dose not given beside the values; outline: as §2
K562 [3] = experiment: Induction of apoptosis in human K562 cells assessed as 18 kDa Caspase 3 active subunit level incubated for 72 hrs by Western blot analysis (reference value: 100%); format: functional
Outline: (§3)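 K562 cells treated for 72 h; Bcl-2, BAX, caspase 3 precursor (32 kDa), caspase 3 active subunit (18 kDa) and PARP (112 and 85 kDa) measured by Western blot and expressed as % of untreated control.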

K562 [4] = experiment: Cell cycle arrest in human K562 cells assessed as accumulation in G2/M phase incubated for 72 hrs by propidium iodide staining based flow cytometry (reference value: 15.45%); format: functional
Outline: (§4)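 Exponentially growing K562 cells treated for 24 or 72 h, untreated cells as control; cells stained with propidium iodide and DNA content read by flow cytometry. Phase distribution (subG1, G0/G1, S, G2/M) taken from one-parameter histograms, subG1 scored as hypodiploid, apoptotic cells.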

K562 [5] = experiment: Cell cycle arrest in human K562 cells assessed as accumulation in G0/G1 phase incubated for 72 hrs by propidium iodide staining based flow cytometry (reference value: 45.43%); format: functional; outline: as §4
HL-60 = experiment: Antiproliferative activity against human HL60 cells assessed as reduction in cell growth incubated for 72 hrs by MTT assay; format: functional, cell-based; conditions: HL-60, 72 h; outline: as §1
HeLa = experiment: Antiproliferative activity against human HeLa cells assessed as reduction in cell growth incubated for 72 hrs by MTT assay; format: functional, cell-based; outline: as §1
K562 [6] = experiment: Cell cycle arrest in human K562 cells assessed as accumulation in G0/G1 phase incubated for 24 hrs by propidium iodide staining based flow cytometry (reference value: 36.28%); format: functional; outline: as §4
K562 [7] = experiment: Cell cycle arrest in human K562 cells assessed as accumulation in sub-G1 phase incubated for 24 hrs by propidium iodide staining based flow cytometry (reference value: 1.05%); format: functional; outline: as §4
K562 [8] = experiment: Induction of apoptosis in human K562 cells assessed as 32 kDa Caspase 3 precursor level incubated for 72 hrs by Western blot analysis (reference value: 100%); format: functional; outline: as §3
MRC5 = experiment: Cytotoxicity against human MRC5 cells assessed as reduction in cell viability incubated for 72 hrs by MTT assay; format: cell-based; conditions: MRC5, 72 h
Outline: (§5)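 Colorimetric MTT assay on human tumour lines K562 (chronic myeloid leukemia), HL-60 (promyelocytic leukemia), Jurkat (T cell leukemia), Raji (Burkitt's lymphoma), HT-29 (colorectal adenocarcinoma), HeLa (cervix adenocarcinoma) and normal lung fibroblast MRC-5; cells exposed to compounds for 72 h.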

Jurkat [9] = experiment: Antiproliferative activity against human Jurkat cells assessed as reduction in cell growth incubated for 72 hrs by MTT assay; format: functional, cell-based; outline: as §1
K562 [10] = experiment: Induction of apoptosis in human K562 cells assessed as 112 kDa PARP level incubated for 72 hrs by Western blot analysis (reference value: 100%); format: functional; outline: as §3
K562 [11] = experiment: Cell cycle arrest in human K562 cells assessed as accumulation in S phase incubated for 24 hrs by propidium iodide staining based flow cytometry (reference value: 48.38%); format: functional; outline: as §4
K562 [12] = experiment: Induction of apoptosis in human K562 cells assessed as Bcl2 level incubated for 72 hrs by Western blot analysis (reference value: 100%); format: functional; outline: as §3
K562 [13] = experiment: Cell cycle arrest in human K562 cells assessed as accumulation in S phase incubated for 72 hrs by propidium iodide staining based flow cytometry (reference value: 36.05%); format: functional; outline: as §4
K562 [14] = experiment: Cell cycle arrest in human K562 cells assessed as accumulation in G2/M phase incubated for 24 hrs by propidium iodide staining based flow cytometry (reference value: 14.29%); format: functional; outline: as §4
Raji [15] = experiment: Antiproliferative activity against human Raji cells assessed as reduction in cell growth incubated for 72 hrs by MTT assay; format: functional, cell-based; outline: as §5
K562 [16] = experiment: Induction of apoptosis in human K562 cells incubated for 24 hrs by annexin V FITC and propidium iodide staining based flow cytometry relative to control; format: functional; design: concentration or dose not given beside the values
K562 [17] = experiment: Cell cycle arrest in human K562 cells assessed as decrease in cell accumulation at G2/M phase incubated for 72 hrs by propidium iodide staining based flow cytometry relative to tiazofurin; format: functional; outline: as §4
K562 [18] = experiment: Induction of apoptosis in human K562 cells incubated for 72 hrs by annexin V FITC and propidium iodide staining based flow cytometry relative to control; format: functional; design: concentration or dose not given beside the values; outline: as §2
K562 [19] = experiment: Antiproliferative activity against human K562 cells assessed as reduction in cell growth incubated for 72 hrs by MTT assay; format: functional, cell-based; conditions: K562, 72 h; outline: as §5
K562 [20] = experiment: Cell cycle arrest in human K562 cells assessed as accumulation in SubG1 phase incubated for 72 hrs by propidium iodide staining based flow cytometry (reference value: 3.07%); format: functional; outline: as §4
K562 [21] = experiment: Induction of apoptosis in human K562 cells assessed as 85 kDa PARP level incubated for 72 hrs by Western blot analysis (reference value: 100%); format: functional; outline: as §3
K562 [22] = experiment: Induction of necrosis in human K562 cells incubated for 24 hrs by annexin V FITC and propidium iodide staining based flow cytometry relative to control; format: functional; design: concentration or dose not given beside the values
K562 [23] = experiment: Induction of apoptosis in human K562 cells assessed as Bax level incubated for 72 hrs by Western blot analysis (reference value: 100%); format: functional; outline: as §3
Raji [24] = experiment: Potency index, ratio of doxorubicin IC50 to compound IC50 for cytotoxicity against human Raji cells incubated for 72 hrs by MTT assay; format: functional
Raji [25] = experiment: Potency index, ratio of tiazofurin IC50 to compound IC50 for cytotoxicity against human Raji cells incubated for 72 hrs by MTT assay; format: functional
K562 [26] = experiment: Induction of apoptosis in human K562 cells assessed as reduction in cell membrane integrity at cytotoxic IC50 incubated for 72 hrs by acridine orange and ethidium bromide double staining based fluorescence microscopy; format: functional
Jurkat [27] = experiment: Potency index, ratio of tiazofurin IC50 to compound IC50 for cytotoxicity against human Jurkat cells incubated for 72 hrs by MTT assay; format: functional
Jurkat [28] = experiment: Potency index, ratio of doxorubicin IC50 to compound IC50 for cytotoxicity against human Jurkat cells incubated for 72 hrs by MTT assay; format: functional
K562 [29] = experiment: Genotoxicity in human K562 cells assessed as increase in DNA damage at cytotoxic IC50 incubated for 72 hrs by comet assay; format: toxicity, cell-based; conditions: k562, 72 h
Outline: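 Modified alkaline comet assay: cells set in agarose on slides, electrophoresed horizontally, stained with ethidium bromide and imaged by fluorescence microscopy. 50 comets scored per sample; mean tail moment used as the DNA-damage measure.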

| Compound | IC50 (HT-29) | Activity (K562 [2]) | Activity (K562 [3]) | Activity (K562 [4]) | Activity (K562 [5]) | IC50 (HL-60) | IC50 (HeLa) | Activity (K562 [6]) | Activity (K562 [7]) | Activity (K562 [8]) | IC50 (MRC5) | IC50 (Jurkat [9]) | Activity (K562 [10]) | Activity (K562 [11]) | Activity (K562 [12]) | Activity (K562 [13]) | Activity (K562 [14]) | IC50 (Raji [15]) | Activity (K562 [16]) | fold change (FC) (K562 [17]) | also measured |
| --- | --- | --- | --- | --- | --- | --- | --- | --- | --- | --- | --- | --- | --- | --- | --- | --- | --- | --- | --- | --- | --- |
| COc1cccc2c1C(=O)c1c(O)c3c(c(O)c1C2=O)C[C@@](O)(C(=O)CO)C[C@@H]3O[C@H]1C[C@H](N)[C@H](O)[C@H](C)O1 [DOXORUBICIN] | 0.15 µM |  |  |  |  |  |  |  |  |  |  |  |  |  |  |  |  |  |  |  |  |
| NC(=O)c1csc([C@@H]2O[C@H](CO)[C@@H](O)[C@@H]2N)n1 | 23.4 µM | 9.82% | 153.73% | 10.79% | 37.94% | 1.02 µM | 1.03 µM | 36.67% | 2.58% | 1144.41% | > 100 µM | 0.04 µM | 387.73% | 52.43% | 414.66% | 34.2% | 9.11% | 1.03 µM | 7.07% | 2 - 2.4 | fold change (FC) (K562 [1]): 2; Activity (K562 [18]): 23.39%; IC50 (K562 [19]): 1.97 µM; Activity (K562 [20]): 17.08%; Activity (K562 [21]): 570.91%; Activity (K562 [22]): 9.58%; Activity (K562 [23]): 193% |
| CC(=O)N[C@@H]1[C@@H](O)[C@H](c2nc(C(N)=O)cs2)O[C@@H]1CO | 0.26 µM | 14.11% | 87.05% | 13.22% | 43.3% | 3.77 µM | > 100 µM | 36.27% | 9.84% | 432.96% | 42.4 µM | 0.0072 µM | 336.99% | 49.42% | 274.16% | 41.58% | 4.47% | 0.0039 µM | 27.17% | 2 - 2.4 | Ratio IC50 (Raji [24]): 764; Ratio IC50 (Raji [25]): 1353 - 1354; Activity (K562 [26]): Active; Ratio IC50 (Jurkat [27]): 5; Ratio IC50 (Jurkat [28]): 4; Activity (K562 [18]): 10.14%; Activity (K562 [29]): Toxic; IC50 (K562 [19]): 0.34 µM; Activity (K562 [20]): 1.9%; Activity (K562 [21]): 364.31%; Activity (K562 [22]): 8.55%; Activity (K562 [23]): 126.68% |
| [N-]=[N+]=N[C@H]1[C@H](O)[C@@H](CO)O[C@H]1c1nc(C(N)=O)cs1 | 2.48 µM | 6.24% | 156.25% | 13.6% | 37.65% | 7.55 µM | 29.9 µM | 29.73% | 2.32% | 3222.35% | > 100 µM | > 100 µM | 355.91% | 47.46% | 35.23% | 35.15% | 20.75% | 40.5 µM | 12.47% | 2 - 2.4 | Activity (K562 [18]): 12.86%; IC50 (K562 [19]): 6.28 µM; Activity (K562 [20]): 13.59%; Activity (K562 [21]): 169.74%; Activity (K562 [22]): 1.26%; Activity (K562 [23]): 186.25% |
